Source: PubChem BioAssay
KCNQ1 act – potentiates or activates the human KCNQ1 potassium channel; P51787; CHO-K1 KCNQ1, thallium flux FluxOR fluorescence; stronger effect = higher value; B-score at 10 µM; 310,000 tested, 0.35% active;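 active = fluorescence ratio B-score, a plate-corrected score, at least three library SD, with initial intensity B-score within 5 SD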
Target sequence (P51787 whole entry, looked up): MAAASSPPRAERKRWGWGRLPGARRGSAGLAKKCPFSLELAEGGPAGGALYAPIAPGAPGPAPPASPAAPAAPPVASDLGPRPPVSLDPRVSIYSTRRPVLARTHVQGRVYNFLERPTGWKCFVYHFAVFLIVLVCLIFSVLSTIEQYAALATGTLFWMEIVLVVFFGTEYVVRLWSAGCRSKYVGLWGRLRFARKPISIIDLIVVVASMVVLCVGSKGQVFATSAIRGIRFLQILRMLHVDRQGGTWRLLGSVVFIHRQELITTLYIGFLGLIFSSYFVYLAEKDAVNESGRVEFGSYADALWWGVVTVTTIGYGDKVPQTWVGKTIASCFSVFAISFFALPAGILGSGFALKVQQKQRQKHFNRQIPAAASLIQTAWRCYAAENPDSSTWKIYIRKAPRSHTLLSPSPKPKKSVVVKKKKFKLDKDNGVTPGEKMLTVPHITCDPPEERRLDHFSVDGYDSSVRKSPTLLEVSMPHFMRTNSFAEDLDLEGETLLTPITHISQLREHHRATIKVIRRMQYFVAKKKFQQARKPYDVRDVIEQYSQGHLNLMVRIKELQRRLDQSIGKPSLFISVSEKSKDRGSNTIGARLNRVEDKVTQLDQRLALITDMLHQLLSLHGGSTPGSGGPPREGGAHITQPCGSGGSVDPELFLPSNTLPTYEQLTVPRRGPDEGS
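assay system = KCNQ1-transfected CHO-K1 cells | medium = assay buffer with matched DMSO | probe or stimulus = depolarizing K+/Tl+ stimulus, K2SO4 and Tl2SO4 each 12.5 mM in 5x stock | dosing = single dose | incubation = dye 90 min, compound 20 min, room temperature | detection = kinetic FluxOR fluorescence, 10 s baseline plus 110 s post-stimulus | evaluation = ratio B score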
Kir21 inh – inhibitors of mouse Kir2.1 inward-rectifier potassium channel; P35561; HEK293-Kir2.1, FluxOR thallium flux fluorescence; stronger effect = lower value; B-score at 10 µM; 310,000 tested, 0.85% active;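 active = fluorescence ratio B-score at or below minus 3 SD of library scores, with starting-brightness B-score within 2 SD, cut at about -4.2 in these data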;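 also: channel flux triggered by added potassium and thallium sulfate stimulus; B-score of peak minus minimum fluorescence over baseline after thallium stimulus; more negative B-score means stronger Kir2.1 block with less thallium influx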
KCNQ1 inh – inhibitors of human KCNQ1 potassium channel; AID 2642; CHO-K1 KCNQ1, FluxOR thallium flux fluorescence; stronger effect = higher value; B-score at 10 µM; P51787; 310,000 tested, 1.3% active;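 active = compounds whose thallium flux B-score, printed positive for inhibition, exceeds three library SD while starting fluorescence stays within three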;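 also: channel opened by potassium depolarization with thallium stimulus after 20 min compound exposure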
hERG rescue – shields human hERG channel from block by proarrhythmic agents; Q12809; 310,000 tested, 0.51% active; AID 1511; CHO-hERG, FluxOR thallium flux, dofetilide IC70 present; activation (rescue from dofetilide block), less the hit threshold, % at 10 µM;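 active = activation above the mean of controls blocked by dofetilide plus 5 SD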;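 also: thallium influx through hERG after potassium depolarization seen as dye fluorescence rise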
KCNK9 block – inhibitors of human KCNK9 two-pore domain potassium channel; Q9NPC2; HEK293 KCNK9, FluxOR thallium flux fluorescence; stronger effect = lower value; B-score at 10 µM; 310,000 tested, 1.2% active; AID 488922;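 active = ratio B-score over 3 SD below the library mean, with starting fluorescence within 5 SD of its mean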;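 also: negative B-score means less thallium flux so channel inhibition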
KCNK3 block – human KCNK3 channel inhibition, primary screen; 340,000 tested, 0.84% active; AID 602410; CHO-KCNK3 thallium flux, FluxOR fluorescence; stronger effect = lower value; O14649; B-score at 10 µM;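 active = B-score under library mean minus 4 SD, starting fluorescence ratio at most library mean plus 5 SD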;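 also: more negative B-score means stronger inhibition of thallium flux through KCNK3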
KCNK9 block conf – confirmation of human KCNK9 potassium channel inhibitors. inhibition, % at 10 µM. 4,900 tested, 43% active. HEK293 KCNK9 cells, FluxOR thallium flux fluorescence. shares compounds with KCNK9 block;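 active = thallium signal inhibited by more than 5 SD of the compound-free buffer control wells, on both duplicate plates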;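 also: 0% = assay buffer control wells without compound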
Kir21 sel – tests whether KCNK9 modulators also affect mouse Kir2.1. shares compounds with KCNK9 block. Kir2.1 cells, FluxOR thallium flux fluorescence. inhibition, % at 10 µM. 4,900 tested, 4% active;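 active = thallium signal drop more than 5 SD beyond the mean of the no-compound control wells, seen in both duplicate plates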;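 also: signal is fluorescence rise after thallium addition divided by baseline fluorescence; plate controls were assay buffer only for no effect and full block by chlorpromazine control for full effect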
KCNK9 uninduced – second counter-screen for KCNK9 modulators: effect in non-induced cells | shares compounds with KCNK9 block | non-induced KCNK9-HEK293, FluxOR thallium flux | inhibition, % at 10 µM | 4,900 tested, 40% active;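 active = thallium signal drop beyond 5 SD of the untreated control mean, on both duplicate plates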;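 also: plate controls were buffer only IC0 wells for no effect and SID17386958 at its maximal inhibitory level for full effect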
* marks the source's active call; other numbers are inactive results; i = inactive; · = not tested or not shown. Shown are actives, neighbours in structure and some others; about 3.8% of the full set was active somewhere.

SMILES	KCNQ1 act	Kir21 inh	KCNQ1 inh	hERG rescue	KCNK9 block	KCNK3 block	KCNK9 block conf	Kir21 sel	KCNK9 uninduced
CN(C(=O)COC(=O)c1cc(S(=O)(=O)N2CCOCC2)ccc1Cl)C1CCS(=O)(=O)C1 (stereo not given)	i	-2.3	i	-10	i	i	·	·	·
COc1ccc(/C=N/Nc2nc(-c3ccc(Cl)cc3)cc(C(F)(F)F)n2)cc1OC	i	0.06	6*	-10	i	i	i	i	i
CC(=O)C1=C(O)C(=O)N(c2cccc(Br)c2)C1c1ccccc1Cl (stereo not given)	i	0.83	i	-7	i	i	·	·	·
Cc1cccc(-c2noc(CN(C(=O)C34CC5CC(CC(C5)C3)C4)C(C)C)n2)c1	i	0.33	i	-2	i	i	i	i	i
Cn1cc(S(=O)(=O)N2CCN(c3cccc(Cl)c3)CC2)c(=O)n(C)c1=O	i	0.54	i	-10	i	i	i	i	i
O=C(O)c1ccc(-c2nc(-c3ccc(Cl)c(Cl)c3)cs2)cc1	i	3.1	i	-2	i	i	i	i	i
c1ccc2oc(-c3csc(NCC4CCCO4)n3)cc2c1 (stereo not given)	i	0.38	i	-7	i	i	i	i	i
Oc1ccc(N2CCN(c3nc(-c4cccs4)nc4ccccc34)CC2)cc1	i	0.91	i	-12	-8.4*	i	i	i	i
Cc1scc(-c2n[nH]c(=S)n2Cc2ccccc2)c1C	i	-0.62	i	-9	i	i	·	·	·
N#C/C(=C\c1cc(Cl)ccc1O)C(=O)NC1CCCCC1	i	-0.73	i	-8	i	i	·	·	·
CCOc1ccc(NC(=O)N(O)C2(C#N)CCCCC2)cc1	·	·	·	·	·	i	·	·	·
Cc1ccc(C2(C)NC(=O)N(CC(=O)Nc3c(C)n(C)n(-c4ccccc4)c3=O)C2=O)cc1 (stereo not given)	i	-0.13	i	-7	i	i	·	·	·
COc1ccccc1N1CCN(CCCCOc2cccc3ccccc23)CC1	i	0.36	i	-31	i	i	i	i	i
O=C(NCc1ccco1)c1cc(S(=O)(=O)N2CCCc3ccccc32)ccc1Cl	i	-0.17	i	-11	i	i	i	i	i
COC(=O)Cc1ccc(N(Cc2ccccc2F)S(=O)(=O)c2ccc(Cl)cc2)cc1	i	0.71	i	-17	-12*	i	60%*	i	40%*
O=S(=O)(c1cccc(S(=O)(=O)N2CCCC2)c1)c1cccc(S(=O)(=O)N2CCCC2)c1	i	-0.01	i	-8	-9.2*	i	54%*	i	i
COc1ccc(CC(=O)Nc2nc3ccccc3[nH]2)cc1	i	2.1	i	-6	i	i	·	·	·
CCSCC1COC(c2cccn2Cc2ccc(C)cc2)=N1 (stereo not given)	i	-0.08	i	-14	i	i	i	i	26%*
Cc1ccccc1C(=O)N1CCC2CC1c1cc(-c3ccc(F)cc3)ccc12 (stereo not given)	·	·	·	·	·	i	·	·	·
O=C(Nc1nc(-c2ccccn2)cs1)c1ccc(Cl)s1	i	-1.1	i	-3	i	i	·	·	·
COc1ccc(OC)c(Nc2nc(-c3sc(NC(=O)C(C)(C)C)nc3C)cs2)c1	i	1.6	i	-15	-13*	i	46%*	i	i
O=C(NNc1ccccc1C(F)(F)F)c1sccc1Br	i	-0.96	i	-7	-8.7*	i	44%*	i	i
COc1cccc(N2CCN(C3CCCC(C)C3)CC2)c1 (stereo not given)	i	0.13	i	-7	i	i	·	·	·
